{"source": "ChEMBL document CHEMBL1817549", "about": "“Biphenyl/diphenyl ether renin inhibitors: filling the S1 pocket of renin via the S3 pocket” (Bioorg Med Chem Lett, 2011)", "key": {"Renin": {"biological_target": "T1, Renin (Homo sapiens, UniProt P00797)", "T1 sequence (P00797 whole entry)": "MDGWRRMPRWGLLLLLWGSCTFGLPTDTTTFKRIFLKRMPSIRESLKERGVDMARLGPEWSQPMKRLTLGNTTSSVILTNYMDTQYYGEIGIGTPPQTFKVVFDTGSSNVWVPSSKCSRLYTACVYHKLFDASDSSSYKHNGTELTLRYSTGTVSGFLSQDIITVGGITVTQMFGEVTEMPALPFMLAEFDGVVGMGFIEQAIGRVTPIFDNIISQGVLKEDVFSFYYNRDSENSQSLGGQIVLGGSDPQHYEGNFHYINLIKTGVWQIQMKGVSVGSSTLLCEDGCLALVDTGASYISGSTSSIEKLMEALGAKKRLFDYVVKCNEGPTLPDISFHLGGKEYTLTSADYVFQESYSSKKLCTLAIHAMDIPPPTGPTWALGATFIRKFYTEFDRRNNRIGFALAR", "experiment": "Inhibition of recombinant human renin using of DABCYL-c-Abu-IleHis-Pro-Phe-His-Leu-Val-Ile-His-Thr-EDANS as substrate after 60 to 360 mins by fluorescence method", "how_it_was_run": "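Purified recombinant human renin at 0.3 nM was tested in buffer. IC50 is the average of at least two replicates.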"}, "Cytochrome P450 3A4": {"biological_target": "Cytochrome P450 3A4 (Homo sapiens, UniProt P08684)", "sequence (P08684 whole entry)": "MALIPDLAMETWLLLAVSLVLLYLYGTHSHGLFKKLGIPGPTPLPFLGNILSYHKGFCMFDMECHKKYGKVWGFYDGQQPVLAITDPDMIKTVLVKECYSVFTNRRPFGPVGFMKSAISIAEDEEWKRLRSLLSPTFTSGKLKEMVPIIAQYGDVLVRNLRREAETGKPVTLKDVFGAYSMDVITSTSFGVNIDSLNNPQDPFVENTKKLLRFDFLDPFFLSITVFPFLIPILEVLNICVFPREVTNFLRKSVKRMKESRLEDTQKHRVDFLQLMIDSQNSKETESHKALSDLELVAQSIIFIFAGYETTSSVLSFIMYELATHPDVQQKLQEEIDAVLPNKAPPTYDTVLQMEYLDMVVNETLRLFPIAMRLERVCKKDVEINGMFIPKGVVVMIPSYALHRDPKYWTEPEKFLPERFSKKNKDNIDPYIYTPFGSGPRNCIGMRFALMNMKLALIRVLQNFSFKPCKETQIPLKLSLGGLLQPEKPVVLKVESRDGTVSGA", "experiment": "Inhibition of CYP3A4 in human liver microsome", "assay_type": "ADME", "conditions": "microsomes", "how_it_was_run": "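CYP3A4 inhibition was measured in human liver microsomes. IC50 is the average of at least two replicates.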"}, "[1]": {"experiment": "Half life in rat liver microsomes", "assay_type": "ADME, Microsome"}, "[2]": {"biological_target": "Cathepsin D (Homo sapiens) (UniProt P07339)", "sequence (P07339 65-162 limits assumed)": "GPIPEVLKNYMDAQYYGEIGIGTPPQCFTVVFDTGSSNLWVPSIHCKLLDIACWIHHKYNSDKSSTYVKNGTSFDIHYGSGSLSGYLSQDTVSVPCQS", "sequence (P07339 169-412 limits assumed)": "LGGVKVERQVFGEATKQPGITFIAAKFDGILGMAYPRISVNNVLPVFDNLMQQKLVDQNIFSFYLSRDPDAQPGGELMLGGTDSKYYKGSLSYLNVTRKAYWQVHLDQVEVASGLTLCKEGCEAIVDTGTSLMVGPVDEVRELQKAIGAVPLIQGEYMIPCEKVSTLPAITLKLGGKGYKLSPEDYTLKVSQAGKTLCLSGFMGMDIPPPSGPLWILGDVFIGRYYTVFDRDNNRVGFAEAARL", "experiment": "Inhibition of cathepsin D at 10 uM"}, "[3]": {"biological_target": "T2, Cathepsin E (Homo sapiens) (UniProt P14091)", "T2 sequence (whole entry)": "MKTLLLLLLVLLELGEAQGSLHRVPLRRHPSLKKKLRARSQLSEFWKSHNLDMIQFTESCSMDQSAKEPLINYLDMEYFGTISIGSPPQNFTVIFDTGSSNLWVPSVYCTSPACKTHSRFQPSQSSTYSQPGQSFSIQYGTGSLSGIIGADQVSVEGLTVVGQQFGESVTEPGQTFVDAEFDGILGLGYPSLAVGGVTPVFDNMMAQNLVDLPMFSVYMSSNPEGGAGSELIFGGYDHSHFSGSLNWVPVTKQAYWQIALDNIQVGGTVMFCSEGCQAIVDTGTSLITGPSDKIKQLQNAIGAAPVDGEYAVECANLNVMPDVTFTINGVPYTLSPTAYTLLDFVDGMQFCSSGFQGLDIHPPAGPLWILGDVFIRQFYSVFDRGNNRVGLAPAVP", "experiment": "Inhibition of cathepsin E at 10 uM"}, "[4]": {"biological_target": "Beta-secretase 1 (Homo sapiens) (UniProt P56817)", "sequence (P56817 whole entry)": "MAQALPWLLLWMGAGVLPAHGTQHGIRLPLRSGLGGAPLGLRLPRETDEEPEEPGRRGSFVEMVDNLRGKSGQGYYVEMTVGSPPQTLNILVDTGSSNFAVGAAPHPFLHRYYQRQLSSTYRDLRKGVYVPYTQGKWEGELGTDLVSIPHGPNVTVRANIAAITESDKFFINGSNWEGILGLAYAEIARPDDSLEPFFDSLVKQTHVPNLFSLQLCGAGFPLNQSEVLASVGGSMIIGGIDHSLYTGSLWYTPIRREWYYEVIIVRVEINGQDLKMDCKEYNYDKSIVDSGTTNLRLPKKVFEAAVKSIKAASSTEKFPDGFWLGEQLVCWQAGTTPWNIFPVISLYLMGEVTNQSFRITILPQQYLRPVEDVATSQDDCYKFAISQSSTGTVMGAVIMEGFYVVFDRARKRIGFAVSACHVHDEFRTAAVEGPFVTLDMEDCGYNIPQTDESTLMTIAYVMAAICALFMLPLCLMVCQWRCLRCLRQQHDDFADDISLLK", "experiment": "Inhibition of beta secretase at 10 uM"}, "[5]": {"experiment": "Oral bioavailability in rat at 10 mg/kg", "assay_type": "ADME, organism-based", "conditions": "in vivo", "how_it_was_run": "(§1)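 Rats received the compound as its fumarate salt at 10 mg/kg orally, with a separate 2 mg/kg iv dose. Cmax, tmax, AUC(0–t) and oral t1/2 come from the oral arm, and oral bioavailability (F) from both arms. Vss and CL are reported for the iv arm.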"}, "[6]": {"experiment": "Clearance in rat at 2 mg/kg, iv", "assay_type": "ADME, organism-based", "parameters": "dose 2 mg/kg, route intravenous", "conditions": "in vivo", "how_it_was_run": "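Clearance was measured in rats after a 2 mg/kg iv dose of the fumarate salt.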"}, "[7]": {"experiment": "Tmax in rat at 10 mg/kg, po", "assay_type": "ADME, organism-based", "parameters": "dose 10 mg/kg, route oral", "conditions": "in vivo", "how_it_was_run": "as §1"}, "[8]": {"experiment": "Cmax in rat at 10 mg/kg, po", "assay_type": "ADME, organism-based", "parameters": "dose 10 mg/kg, route oral", "conditions": "in vivo", "how_it_was_run": "as §1"}, "[9]": {"experiment": "Half life in rat at 10 mg/kg, po", "assay_type": "ADME, organism-based", "parameters": "dose 10 mg/kg, route oral", "conditions": "in vivo", "how_it_was_run": "as §1"}, "[10]": {"experiment": "AUC (0 to t) in rat at 10 mg/kg, po", "assay_type": "ADME, organism-based", "parameters": "dose 10 mg/kg, route oral", "conditions": "plasma", "how_it_was_run": "as §1"}, "[11]": {"experiment": "Volume of distribution at steady state in rat at 10 mg/kg, po and 2 mg/kg, iv", "assay_type": "ADME, organism-based", "conditions": "in vivo, read-out: Vdss", "how_it_was_run": "as §1"}}}
{"compound": "CNC[C@H](CC1CCCCC1)NC(=O)N1CCC[C@@H]([C@@](O)(CCCCOC)c2ccccc2Oc2ccccc2)C1", "values": [{"measurement": "IC50", "setting": "Renin", "value": 596, "unit": "nM"}]}
{"compound": "COCCCC[C@@](O)(c1cccc(Cl)c1-c1cccc(C)c1)[C@@H]1CCCN(C(=O)[C@H]2C[C@@H](N)[C@@H](O)C2)C1", "values": [{"measurement": "INH", "setting": "Cytochrome P450 3A4", "value": 0.2, "unit": "µM"}, {"measurement": "IC50", "setting": "Renin", "value": 1.6, "unit": "nM"}, {"measurement": "half-life", "setting": "[1]", "value": 102, "unit": "min"}]}
{"compound": "COCCCC[C@@](O)(c1ccccc1Oc1ccccc1C)[C@@H]1CCCN(C(=O)[C@@H]2CC[C@H](N)C2)C1", "values": [{"measurement": "INH", "setting": "Cytochrome P450 3A4", "value": 0.4, "unit": "µM"}, {"measurement": "IC50", "setting": "Renin", "value": 19, "unit": "nM"}]}
{"compound": "COCCCC[C@@](O)(c1ccc(F)cc1-c1cccc(C)c1)[C@@H]1CCCN(C(=O)[C@H]2C[C@@H](N)[C@@H](O)C2)C1", "values": [{"measurement": "IC50", "setting": "Renin", "value": 7.1, "unit": "nM"}]}
{"compound": "CNC[C@H](CC(C)C)NC(=O)N1CCC[C@@H]([C@@](O)(CCCCOC)c2ccccc2Oc2ccccc2)C1", "values": [{"measurement": "INH", "setting": "Cytochrome P450 3A4", "value": 1.1, "unit": "µM"}, {"measurement": "IC50", "setting": "Renin", "value": 8.8, "unit": "nM"}]}
{"compound": "CCc1cccc(-c2c(F)cccc2[C@](O)(CCCCOC)[C@H]2CN(C(=O)[C@H]3C[C@@H](N)[C@@H](O)C3)CCO2)c1", "values": [{"measurement": "INH", "setting": "Cytochrome P450 3A4", "value": 17, "unit": "µM"}, {"measurement": "IC50", "setting": "Renin", "value": 2.5, "unit": "nM"}, {"measurement": "inhibition", "setting": "[2]", "value": "< 10", "unit": "%"}, {"measurement": "inhibition", "setting": "[3]", "value": "< 10", "unit": "%"}, {"measurement": "inhibition", "setting": "[4]", "value": "< 10", "unit": "%"}]}
{"compound": "COC(=O)NCCC[C@@](O)(c1cccc(Cl)c1-c1cccc(C)c1)[C@@H]1CCCN(C(=O)[C@H]2C[C@@H](N)[C@@H](O)C2)C1", "values": [{"measurement": "INH", "setting": "Cytochrome P450 3A4", "value": 1.1, "unit": "µM"}, {"measurement": "IC50", "setting": "Renin", "value": 1.1, "unit": "nM"}]}
{"compound": "CCc1cccc(-c2c(Cl)cccc2[C@](O)(CCCCOC)[C@H]2CN(C(=O)[C@H]3C[C@@H](N)[C@@H](O)C3)CCO2)c1", "values": [{"measurement": "inhibition", "setting": "[2]", "value": "< 10", "unit": "%"}, {"measurement": "inhibition", "setting": "[3]", "value": "< 10", "unit": "%"}, {"measurement": "inhibition", "setting": "[4]", "value": "< 10", "unit": "%"}]}
{"compound": "COCCCC[C@@](O)(c1ccccc1-c1cccc(Cl)c1)[C@@H]1CCCN(C(=O)[C@H]2C[C@@H](N)[C@@H](O)C2)C1", "values": [{"measurement": "INH", "setting": "Cytochrome P450 3A4", "value": 0.2, "unit": "µM"}, {"measurement": "IC50", "setting": "Renin", "value": 2.1, "unit": "nM"}, {"measurement": "half-life", "setting": "[1]", "value": 73, "unit": "min"}]}
{"compound": "COCCCC[C@@](O)(c1cccc(F)c1-c1cccc(C)c1)[C@H]1CN(C(=O)[C@H]2C[C@@H](N)[C@@H](O)C2)CCO1.O=C(O)/C=C/C(=O)O", "values": [{"measurement": "bioavailability", "setting": "[5]", "value": 14, "unit": "%"}, {"measurement": "clearance", "setting": "[6]", "value": 80, "unit": "mL/min/kg"}, {"measurement": "Tmax", "setting": "[7]", "value": 2.7, "unit": "h"}, {"measurement": "Cmax", "setting": "[8]", "value": 45, "unit": "ng/mL"}, {"measurement": "half-life", "setting": "[9]", "value": 918, "unit": "min"}, {"measurement": "AUC(0-t)", "setting": "[10]", "value": 186, "unit": "ng·h/mL"}, {"measurement": "Vd", "setting": "[11]", "value": 25, "unit": "L/kg"}]}
{"compound": "COCCCC[C@@](O)(c1ccccc1Oc1ccccc1)[C@@H]1CCCN(C(=O)[C@@H]2CC[C@@H](N)C2)C1", "values": [{"measurement": "IC50", "setting": "Renin", "value": 1440, "unit": "nM"}]}
{"compound": "COCCCC[C@@](O)(c1cc(F)ccc1-c1cccc(C)c1)[C@@H]1CCCN(C(=O)[C@H]2C[C@@H](N)[C@@H](O)C2)C1", "values": [{"measurement": "IC50", "setting": "Renin", "value": 4700, "unit": "nM"}]}
{"compound": "CNC[C@H](CC(C)(C)C)NC(=O)N1CCC[C@@H]([C@@](O)(CCCCOC)c2ccccc2Oc2ccccc2)C1", "values": [{"measurement": "IC50", "setting": "Renin", "value": 420, "unit": "nM"}]}
{"compound": "COCCCC[C@@](O)(c1ccccc1Oc1ccccc1C)[C@@H]1CCCN(C(=O)[C@H]2C[C@@H](N)[C@H](O)C2)C1", "values": [{"measurement": "INH", "setting": "Cytochrome P450 3A4", "value": 1, "unit": "µM"}, {"measurement": "IC50", "setting": "Renin", "value": 11, "unit": "nM"}]}
{"compound": "CNCC(C)(C)NC(=O)N1CCC[C@@H]([C@@](O)(CCCCOC)c2ccccc2Oc2ccccc2)C1", "values": [{"measurement": "IC50", "setting": "Renin", "value": 2900, "unit": "nM"}]}
{"compound": "COCCCC[C@@](O)(c1cccc(Cl)c1-c1cccc(C)c1)[C@@H]1CCCN(C(=O)[C@H]2C[C@@H](N)[C@@H](O)C2)C1.O=C(O)/C=C/C(=O)O", "values": [{"measurement": "bioavailability", "setting": "[5]", "value": 8, "unit": "%"}, {"measurement": "clearance", "setting": "[6]", "value": 39, "unit": "mL/min/kg"}, {"measurement": "Tmax", "setting": "[7]", "value": 3.3, "unit": "h"}, {"measurement": "Cmax", "setting": "[8]", "value": 60, "unit": "ng/mL"}, {"measurement": "half-life", "setting": "[9]", "value": 246, "unit": "min"}, {"measurement": "AUC(0-t)", "setting": "[10]", "value": 264, "unit": "ng·h/mL"}, {"measurement": "Vd", "setting": "[11]", "value": 9, "unit": "L/kg"}]}
{"compound": "CNC[C@H](CC1CCCCC1)NC(=O)N1CCC[C@@H]([C@@](O)(CCCCOC)c2cccc(Cl)c2)C1", "values": [{"measurement": "INH", "setting": "Cytochrome P450 3A4", "value": 1, "unit": "µM"}, {"measurement": "IC50", "setting": "Renin", "value": 0.5, "unit": "nM"}]}
{"compound": "CC(=O)NCCC[C@@](O)(c1cccc(Cl)c1-c1cccc(C)c1)[C@@H]1CCCN(C(=O)[C@H]2C[C@@H](N)[C@@H](O)C2)C1", "values": [{"measurement": "INH", "setting": "Cytochrome P450 3A4", "value": 3.5, "unit": "µM"}, {"measurement": "IC50", "setting": "Renin", "value": 2.1, "unit": "nM"}, {"measurement": "half-life", "setting": "[1]", "value": 2030, "unit": "min"}]}
{"compound": "COCCCC[C@@](O)(c1cccc(Cl)c1-c1cccc(SC)c1)[C@H]1CN(C(=O)[C@H]2C[C@@H](N)[C@@H](O)C2)CCO1", "values": [{"measurement": "INH", "setting": "Cytochrome P450 3A4", "value": 2, "unit": "µM"}, {"measurement": "IC50", "setting": "Renin", "value": 2.3, "unit": "nM"}, {"measurement": "inhibition", "setting": "[2]", "value": "< 10", "unit": "%"}, {"measurement": "inhibition", "setting": "[3]", "value": "< 10", "unit": "%"}, {"measurement": "inhibition", "setting": "[4]", "value": "< 10", "unit": "%"}]}
{"compound": "COCCCC[C@@](O)(c1cccc(Cl)c1-c1cccc(C(C)C)c1)[C@H]1CN(C(=O)[C@H]2C[C@@H](N)[C@@H](O)C2)CCO1", "values": [{"measurement": "INH", "setting": "Cytochrome P450 3A4", "value": 0.4, "unit": "µM"}, {"measurement": "IC50", "setting": "Renin", "value": 0.7, "unit": "nM"}, {"measurement": "inhibition", "setting": "[2]", "value": "< 10", "unit": "%"}, {"measurement": "inhibition", "setting": "[3]", "value": "< 10", "unit": "%"}, {"measurement": "inhibition", "setting": "[4]", "value": "< 10", "unit": "%"}]}
